# Compounds with a hit are over-represented: about 2% of the library has one in this group of screens.
# UCH37 DUB inh: inhibitors of human deubiquitinating enzyme UCH37 | Q9Y5K5 | purified proteasome/UCH37, Ub-AMC cleavage fluorescence | inhibition, % (test concentration not listed) | 330,000 compounds, 0.33% hits;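 active = mean inhibition over replicate wells above about 20%, limit read from the data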;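 note: 0% = compound-free wells with enzyme and 100% = wells lacking proteasome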
# Target sequence (Q9Y5K5 whole entry, looked up): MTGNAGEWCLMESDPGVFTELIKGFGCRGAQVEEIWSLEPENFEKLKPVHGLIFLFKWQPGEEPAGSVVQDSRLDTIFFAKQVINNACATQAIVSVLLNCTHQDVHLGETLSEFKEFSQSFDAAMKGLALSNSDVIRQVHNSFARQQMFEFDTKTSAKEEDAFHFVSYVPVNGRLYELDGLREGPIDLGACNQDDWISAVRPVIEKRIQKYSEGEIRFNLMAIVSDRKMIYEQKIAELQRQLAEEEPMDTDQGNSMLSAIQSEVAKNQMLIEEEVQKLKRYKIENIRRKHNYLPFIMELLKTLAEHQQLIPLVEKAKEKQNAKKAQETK
#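 Material: Human UCH37 enzyme supplied as purified proteasome complex | Schedule: 30 min preincubation with enzyme, 25 min cleavage at room temperature | Detection: AMC fluorescence 355/460 nm | Measure: % inhibition of Ub-AMC cleavage fluorescence | Controls: Wells without proteasome as full block, compound-free enzyme plus substrate as uninhibited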
# Apaf1 inhib: human Apaf-1 inhibition | O14727 | reconstituted apoptosome caspase-3 activity, DEVD-Rh110 fluorescence | 330,000 compounds, 0.71% hits | inhibition, % at 20 µM; active = inhibition of at least 40% at 20 µM;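 note: plate controls were DMSO wells for no effect and DEVD-CHO caspase inhibitor wells for full effect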
#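 Material: reconstituted apoptosome with Apaf-1, cytochrome c, caspase-9, procaspase-3, dATP. Technique: Rh110 fluorescence intensity. Buffer or medium: pH 7.5 Hepes buffer with CHAPS, BSA, DTT. Times: 30 min plus 50 min, RT.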
# PP5 inh: blocks human protein phosphatase 5 activity | inhibition, % at 6.7 µM | purified PP5c, OMFP substrate fluorescence | AID 1987 | 320,000 compounds, 0.18% hits;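 active = inhibition above the campaign's mean inhibition across all tested compounds plus 3 SD, cut at about 9.5% in these data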;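 note: 0% = DMSO only and 100% = 100 µM cantharidin control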
# GSTO1 inh: counter-screen for RBBP9 inhibitors: inhibitors of human GSTO1; inhibition, % at 5.96 µM; 300,000 compounds, 1.1% hits; AID 1974; P78417; recombinant GSTO1, activity-based probe fluorescence polarization;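 active = inhibition above the campaign mean inhibition plus 3 SD, cut at about 35% in these data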;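 note: 0% = GSTO1-1 with DMSO and 100% = wells lacking GSTO1-1 enzyme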
# Target sequence (P78417 whole entry, looked up): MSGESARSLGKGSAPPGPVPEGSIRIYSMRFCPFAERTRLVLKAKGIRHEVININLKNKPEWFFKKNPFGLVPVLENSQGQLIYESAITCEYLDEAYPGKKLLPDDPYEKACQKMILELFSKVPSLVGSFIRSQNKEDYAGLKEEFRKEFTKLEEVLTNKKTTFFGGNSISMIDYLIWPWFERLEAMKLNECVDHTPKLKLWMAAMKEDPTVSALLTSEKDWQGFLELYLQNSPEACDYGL
# CTSL1 counter: blocks F. hepatica cathepsin L1 in PFM18AAP counter-screen. 300,000 compounds, 0.49% hits. recombinant F. hepatica cathepsin L1, Z-Leu-Arg-MCA fluorescence. inhibition, % at 5.96 µM;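 active = inhibition above the mean of all tested compounds plus 3 SD, set per screening campaign, cut at about 17% in these data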;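 note: 0% = plate median of test compound wells and 100% = 1 µM Z-Phe-Ala-diazomethylketone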
# PAD4 inh: PAD4 (human) enzyme inhibition; inhibition, % at 6.36 µM; AID 485272; recombinant PAD4, RCA probe fluorescence polarization; 330,000 compounds, 0.41% hits; Q9UM07;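 active = percent inhibition above a cutoff equal to the mean of all tested compounds plus 3 SD, cut at about 15% in these data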;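 note: 0% = PAD4 with RCA probe and DMSO and 100% = probe without PAD4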
# * marks the source's active call; other numbers are inactive results; . = not tested or not shown.
SMILES,UCH37 DUB inh,Apaf1 inhib,PP5 inh,GSTO1 inh,CTSL1 counter,PAD4 inh
CCN(CC)CCN(C(=O)c1ccc(C(=O)c2ccccc2)cc1)c1nc2cc3c(cc2s1)OCO3,5,27,1,5,1,2
O=C(CN(c1cccc([N+](=O)[O-])c1)S(=O)(=O)c1ccccc1)N(Cc1ccccc1)Cc1ccccc1,3,7,-3,-2,18*,0
CC1=CC(C)[C@@H]2COC(c3ccc(O)cc3)C1C2C (some centres not stated),2,.,.,.,.,.
O=c1c2ccccc2[nH]c2ccc(F)cc12,-126,6,4,0,9,-4
Cn1c(=O)c2cc(NC(=O)c3ccccc3Cl)c(=O)oc2n(C)c1=O,9,-22,3,9,27*,-1
COc1ccc(CCNC(=O)CSc2nnc(-c3ccco3)c(-c3ccco3)n2)cc1OC,.,43*,1,33,5,-1
N#CC(=NNc1ccc(S(=O)(=O)N2CCOCC2)cc1)C(N)=S,22*,.,.,.,.,.
O=C(NNc1cc(N2CCOCC2)nc(N2CCOCC2)n1)c1ccc(Cl)c(Cl)c1,3,40,6,1,-2,-1
CSc1nc2ccsc2c(=O)n1-c1ccccc1,1,1,2,9,18*,-7
Cn1nc(-c2ccc(Cl)cc2)c2cc(C(=O)NCCCN3CCCC3)sc21,-170,49*,1,-1,1,-2
Cn1c(C(C#N)C(=NS(=O)(=O)c2cccs2)c2ccccc2)nc2ccccc21 (configuration not stated),-195,.,.,.,.,.
Cc1ccc2c(c1)Oc1ccc(NC(=O)CCl)cc1C(=O)N2,2,-2,-1,92*,52*,0
CCCOc1ccc(-c2c(C(=O)NN=Cc3ccc(OC)cc3)nnn2-c2nonc2N)cc1,1,.,.,.,.,.
COc1ccccc1/C=C/C=NNC(=O)c1ccco1,-12,.,.,.,.,.
CC(=O)N1CCc2cc(S(=O)(=O)CCC(=O)NCc3ccc4c(c3)OCO4)ccc21,0,-4,4,3,18*,5
NC(=NCc1ccc2c(c1)OCO2)NC(=O)c1ccccc1,24*,6,.,.,.,.
O=C1Nc2ccccc2C12OCC1(CO2)COC2(OC1)C(=O)Nc1ccccc12 (configuration not stated),0,-2,1,-2,28*,0
CCN(CC)C(=O)c1sc(NC(=O)c2c(OC)cccc2OC)c(C#N)c1C,29*,2,1,13,0,1
Cc1[nH][nH]c(=O)c1C(c1ccc(N(C)C)c(Br)c1)c1c(C)[nH][nH]c1=O,.,3,3,21,5,-11
COc1cccc(OC)c1-c1nn2c(-c3cc(-c4ccccc4)n[nH]3)nnc2s1,.,53*,5,-28,-1,-3
Cc1ccc(C=NNC(=O)CSc2ccccn2)o1,3,.,.,.,.,.
CN(/C=C/C(=C/C=[N+](C)c1ccccc1)OCCCS(=O)(=O)[O-])c1ccccc1,21*,0,4,1,0,2
C[C@H](NC(=O)c1ccccc1Cl)C(=O)OC(C(=O)Nc1cc(C(F)(F)F)ccc1Cl)c1ccccc1 (some centres not stated),4,25,6,-6,3,-3
COC(=O)c1cc(S(=O)(=O)Nc2cccc(OC)c2)cn1C,8,0,1,-3,-2,-2
CCOC(=O)/C(C#N)=C1/C=CN(c2ccccc2)C=N1,21*,-5,0,-4,5,-2
SMILES,UCH37 DUB inh,Apaf1 inhib,PP5 inh,GSTO1 inh,CTSL1 counter,PAD4 inh
COc1ccc(CNC(=O)CC(C)=NNC(=O)c2cnccn2)cc1,1,.,.,.,.,.
O=C(COc1ccccc1)NCC1(N2CCCCC2)CCCCC1,2,3,-1,3,28*,-6
Cc1cc(N2CCN(C(=O)c3ccco3)CC2)c2ccccc2n1,9,-6,1,5,1,0
O=S(=O)(c1cnc(Cl)c(Br)c1)N1CCc2ccccc21,2,0,1,45*,3,1
O=C(c1ccccc1O)N1CCOCC1,3,-5,-1,-15,3,1
O=C(OCC(=O)N1CCN(C(=O)c2ccco2)CC1)C1=COCCO1,2,2,2,6,-3,-2
COc1ccc(-c2oc(NC(=O)CSc3nncn3C)c(C#N)c2-c2ccc(OC)cc2)cc1,-10,11,3,17,30*,-1
CCCN(CC(=O)Nc1ccccc1OC)C(=O)Cc1ccc2c(c1)CCC2,2,4,4,.,.,-2
O=C1CC(=O)N(Cc2ccco2)C(=O)N1,6,9,2,37*,-4,-4
C/C(CC(=O)Nc1ccc(Cl)c(C(F)(F)F)c1)=N\NC(N)=S,.,15,1,-3,40*,-5
CC1CCC(NC(=O)C2(C)CCC(=O)N2Cc2cccnc2)CC1 (configuration not stated),6,0,2,4,-1,-2
Cc1ccc(-c2ccc(/C=C3\C(=O)ON=C3c3ccccc3)o2)c([N+](=O)[O-])c1,18,-17,4,31,3,-6
CN1/C(=C\C(=O)COC(=O)c2nccnc2N)C(C)(C)c2ccccc21,4,8,1,9,1,-4
C#CCOCCOCCOCCNc1nc(N2CCN(C(=O)CCCCCCCCCCNC(=O)Cn3cc(CCCCCN)nn3)CC2)nc(N2CCN(C(=O)CCCCCCCCCCNC(=O)[C@@H](CCSC)n3cc(CCO)nn3)CC2)n1,.,72*,1,-7,10,0
CC(C)c1nc2c(s1)CCc1onc(-c3ccc(Cl)cc3)c1-2,24*,15,0,6,0,1
O=C(NN=Cc1cccc2cccnc12)c1ccccc1O,3,.,.,.,.,.
Cc1ccc2c(c1C)NC(C(=O)O)C1CC=CC21 (configuration not stated),4,26,2,51*,-4,2
COC(=O)CCCC1=CC2=CC(=O)C(C)(OC(=O)c3cnc4ccccc4n3)C(=O)C2=CO1 (configuration not stated),.,6,1,38*,1,32*
C=CC#CC[N+]1(CC#Cc2ccccc2)CCOCC1,29*,.,.,.,.,.
O=C1S/C(=C/c2ccc(N3CCOCC3)o2)C(=O)N1Cc1c(F)cccc1Cl,7,11,-2,3,49*,-2
CCN(CC)c1ccc(N)cc1,.,38,1,.,.,-51
CCOc1cc(C=NNC(=O)c2ccc(O)cc2)ccc1Oc1nc(Cl)ncc1F,1,.,.,.,.,.
Cc1cc(C)c2c(N)c(C(=O)NN=Cc3ccccc3)sc2n1,-60,.,.,.,.,.
Cc1ccc(C(=O)NCc2ccc(Cl)cc2)cc1S(=O)(=O)N1CCCCC1,-1,14,1,.,.,-1
O=C(O)/C=C1\NC(=O)c2ccccc21,5,8,-1,3,0,-5
Cc1cc(/C=N/NC(N)=S)c(C)n1-c1ccc(Cl)cc1,.,18,0,-32,17*,-1

# Source: PubChem (several laboratories)
